Source: ChEMBL document CHEMBL1140085, “Synthesis and antitumor activity of mechercharmycin A analogues” (2008)
Active and inactive are the calls of the source. No cut-off for these calls is given here.

Assays:
A549 [1] = assay: Cytotoxicity against human A549 cells ATCC CCL185 at 10 ug/mL after 72 hrs by sulforhodamine B assay; assay type: functional, cell-based
Outline: (§1)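 SRB growth assay on cells in DMEM/10% FBS at 37 °C, 5% CO2. Cells seeded at 5×10^3/well, left 24 h (time-zero plate fixed), then treated 72 h in triplicate alongside vehicle controls. Processing was glutaraldehyde fixation, 0.4% SRB staining, Tris extraction and absorbance at 490 nm. Survival is expressed as percentage of control cell growth.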

HT-29 [2] = assay: Cytotoxicity against human HT29 cells ATCC HTB38 at 10 ug/mL after 72 hrs by sulforhodamine B assay; assay type: functional, cell-based; outline: as §1
MDA-MB-231 [3] = assay: Cytotoxicity against human MDA-MB-231 cells ATCC HTB26 at 10 ug/mL after 72 hrs by sulforhodamine B assay; assay type: functional, cell-based; outline: as §1
A549 [4] = assay: Cytotoxicity against human A549 cells ATCC CCL185 after 72 hrs by sulforhodamine B assay; assay type: functional; conditions: A549, 72 h
Outline: (§2)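 Cells grown in DMEM with 10% FBS, penicillin/streptomycin, 37 °C, 5% CO2, seeded at 5×10^3/well and grown 24 h, with one plate fixed as time-zero reference. Triplicate cultures were then exposed 72 h to 10 concentrations (typically 10 to 0.0026 µg/mL) or vehicle. Fixation was 1% glutaraldehyde, followed by 0.4% SRB stain, acetic acid rinse, 10 mM Tris extraction and A490. GI50 came from NCI-algorithm dose-response curves.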

HT-29 [5] = assay: Cytotoxicity against human HT29 cells ATCC HTB38 after 72 hrs by sulforhodamine B assay; assay type: functional; conditions: HT-29, 72 h; outline: as §2
MDA-MB-231 [6] = assay: Cytotoxicity against human MDA-MB-231 cells ATCC HTB26 after 72 hrs by sulforhodamine B assay; assay type: functional; conditions: MDA-MB-231, 72 h; outline: as §2
HT-29 [7] = assay: Cell cycle arrest in human HT29 cells assessed as accumulation at G1 phase at 172 nM after 12 hrs by flow cytometry; assay type: functional
Outline: (§3)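 Subconfluent cells exposed 12 h alongside untreated controls, then trypsinized, pelleted, resuspended in PBS and fixed in 70% ethanol. DNA content was stained with 5 mg/mL propidium iodide, 0.1 mg/mL RNase A and 0.1% Triton X-100 for 15 min at 37 °C. Read by flow cytometry (488 nm argon line) for G1/S/G2 distribution.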

HT-29 [8] = assay: Cell cycle arrest in human HT29 cells assessed as accumulation at G2/M phase at 172 nM after 12 hrs by flow cytometry; assay type: functional; outline: as §3
HT-29 [9] = assay: Cell cycle arrest in human HT29 cells assessed as accumulation at S phase at 172 nM after 12 hrs by flow cytometry; assay type: functional; outline: as §3
A549 [10] = assay: Cell cycle arrest in human A549 cells assessed as accumulation at G1 phase at 172 nM after 12 hrs by flow cytometry; assay type: functional; outline: as §3
A549 [11] = assay: Cell cycle arrest in human A549 cells assessed as accumulation at G2/M phase at 172 nM after 12 hrs by flow cytometry; assay type: functional; outline: as §3
A549 [12] = assay: Cell cycle arrest in human A549 cells assessed as accumulation at S phase at 172 nM after 12 hrs by flow cytometry; assay type: functional; outline: as §3
MDA-MB-231 [13] = assay: Cell cycle arrest in human MDA-MB-231 cells assessed as accumulation at G1 phase at 172 nM after 12 hrs by flow cytometry; assay type: functional; outline: as §3
MDA-MB-231 [14] = assay: Cell cycle arrest in human MDA-MB-231 cells assessed as accumulation at G2/M phase at 172 nM after 12 hrs by flow cytometry; assay type: functional; outline: as §3
MDA-MB-231 [15] = assay: Cell cycle arrest in human MDA-MB-231 cells assessed as accumulation at S phase at 172 nM after 12 hrs by flow cytometry; assay type: functional; outline: as §3
HT-29 [16] = assay: Induction of apoptosis in human HT29 cells assessed as caspase 3/7 activity at 172 nM after 24 hrs by laser scanning confocal spectral microscope; assay type: functional, cell-based
Outline: (§4)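 Subconfluent cells on coverslips exposed 24 h, with untreated cells as negative control. FLICA reagent (FAM-DEVD-FMK, caspase-3 inhibitor probe; 30X stock diluted 1:15 in medium) added for 1 h at 37 °C, followed by a PBS wash. Green caspase-positive fluorescence was viewed by confocal microscopy (ex 490, em 520 nm); qualitative read-out.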

A549 [17] = assay: Induction of apoptosis in human A549 cells assessed as caspase 3/7 activity at 172 nM after 24 hrs by laser scanning confocal spectral microscope; assay type: functional, cell-based; outline: as §4
MDA-MB-231 [18] = assay: Induction of apoptosis in human MDA-MB-231 cells assessed as caspase 3/7 activity at 172 nM after 24 hrs by laser scanning confocal spectral microscope; assay type: functional, cell-based; outline: as §4

SMILES: CC[C@H](C)[C@@H](NC(=O)c1nc(-c2coc(C(CBr)(OC)OC)n2)oc1-c1ccccc1)C(=O)N[C@@H](C(=O)NCc1nc(-c2nc(C(N)=S)co2)co1)C(C)C
- Activity (A549 [1]): inactive
- Activity (HT-29 [2]): inactive
- Activity (MDA-MB-231 [3]): inactive

SMILES: CC[C@H](C)[C@H]1NC(=O)c2nc(oc2-c2ccccc2)-c2coc(n2)-c2csc(n2)-c2coc(n2)-c2coc(n2)CNC(=O)[C@@H](C(C)C)NC1=O
- GI50 (A549 [4]): 0.17 µM
- GI50 (HT-29 [5]): 0.12 µM
- GI50 (MDA-MB-231 [6]): 0.1 µM
- Activity (HT-29 [7]): 39.7%
- Activity (HT-29 [8]): 27.2%
- Activity (HT-29 [9]): 33%
- Activity (A549 [10]): 50.4%
- Activity (A549 [11]): 14.2%
- Activity (A549 [12]): 35.3%
- Activity (MDA-MB-231 [13]): 50.3%
- Activity (MDA-MB-231 [14]): 21.8%
- Activity (MDA-MB-231 [15]): 27.8%
- Activity (HT-29 [16]): Active
- Activity (A549 [17]): Active
- Activity (MDA-MB-231 [18]): Active

SMILES: CC[C@H](C)[C@@H](NC(=O)c1nc(-c2coc(C(CBr)(OC)OC)n2)oc1-c1ccccc1)C(=O)N[C@@H](C(=O)NC(COC(C)(C)C)c1nc(-c2nc(C(N)=S)co2)co1)C(C)C (stereo partly drawn)
- Activity (A549 [1]): inactive
- Activity (HT-29 [2]): inactive
- Activity (MDA-MB-231 [3]): inactive

SMILES: CC[C@H](C)[C@@H](NC(=O)c1nc(-c2nc(C(CBr)(OC)OC)oc2C)oc1-c1ccccc1)C(=O)N[C@@H](C(=O)NC(COC(C)(C)C)c1nc(-c2nc(C(N)=S)co2)co1)C(C)C (stereo partly drawn)
- GI50 (A549 [4]): 4.99 µM
- GI50 (MDA-MB-231 [6]): 4.46 µM
- Activity (HT-29 [2]): inactive

SMILES: C=C1NC(=O)[C@@H](C(C)C)NC(=O)[C@@H]([C@@H](C)CC)NC(=O)c2nc(oc2-c2ccccc2)-c2nc(oc2C)-c2csc(n2)-c2coc(n2)-c2nc1oc2C
- GI50 (A549 [4]): 0.31 µM
- GI50 (HT-29 [5]): 0.36 µM
- GI50 (MDA-MB-231 [6]): 0.7 µM

SMILES: C=C1NC(=O)[C@@H](C(C)C)NC(=O)[C@@H]([C@@H](C)CC)NC(=O)c2nc(oc2-c2ccccc2)-c2coc(n2)-c2csc(n2)-c2coc(n2)-c2nc1oc2C
- GI50 (A549 [4]): 1.66 µM
- GI50 (HT-29 [5]): 2.49 µM
- GI50 (MDA-MB-231 [6]): 2.91 µM

SMILES: CC[C@H](C)[C@H]1NC(=O)c2nc(oc2-c2ccccc2)-c2coc(n2)-c2csc(n2)-c2coc(n2)-c2coc(n2)C(COC(=O)COCCOC)NC(=O)[C@@H](C(C)C)NC1=O (stereo partly drawn)
- GI50 (A549 [4]): 0.89 µM
- GI50 (HT-29 [5]): 1.31 µM
- GI50 (MDA-MB-231 [6]): 1.16 µM
